Values after ≈ are worked out from the molar mass of the structure shown. Active and inactive are the calls of the source. The calls are words filed in the database; no cut-off is given here.
Columns and labels:
Escherichia coli = experiment: Antibacterial activity against Escherichia coli assessed as inhibition of growth after 18 hrs by broth culture method; type: functional
In short: (§1)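 Broth dilution in 0.5 mL Sensitivity Test Broth, inoculated with 0.2 mL of a 10^-4 dilution of an 18-h broth culture. MIC read after 18-h incubation as the lowest concentration preventing growth.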

[1] = target: D-alanyl-D-alanine carboxypeptidase (Streptomyces sp. R61) (UniProt P15555); experiment: Inhibition of Streptomyces R61 DD-carboxypeptidase using Ac2-L-Lys-D-Ala-D-Ala as substrate at 10 to 100 ug/ml
Sequence of D-alanyl-D-alanine carboxypeptidase (Streptomyces sp. R61) (P15555 whole entry): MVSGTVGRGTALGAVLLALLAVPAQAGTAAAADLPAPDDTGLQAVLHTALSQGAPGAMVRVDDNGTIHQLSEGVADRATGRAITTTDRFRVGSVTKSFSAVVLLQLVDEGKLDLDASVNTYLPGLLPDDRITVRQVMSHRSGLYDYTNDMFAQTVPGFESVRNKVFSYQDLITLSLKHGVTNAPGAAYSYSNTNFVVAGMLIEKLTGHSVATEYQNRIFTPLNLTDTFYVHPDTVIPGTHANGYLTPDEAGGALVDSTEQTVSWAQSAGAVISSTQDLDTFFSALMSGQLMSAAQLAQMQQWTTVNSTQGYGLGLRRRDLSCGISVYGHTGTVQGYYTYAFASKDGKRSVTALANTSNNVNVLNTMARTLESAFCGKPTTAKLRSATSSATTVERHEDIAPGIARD
In short: (§2)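 Enzymes tested for release of D-alanine, measured with D-amino acid oxidase. Compounds assayed at 10 and 100 μg/mL. Substrates: Ac2-L-Lys-D-Ala-D-Ala for the Streptomyces R61 enzyme; UDP-N-acetylmuramyl-L-alanyl-meso-diaminopimeloyl-D-alanyl-D-alanine for the B. stearothermophilus and S. typhimurium enzymes.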

Staphylococcus aureus = experiment: Antibacterial activity against Staphylococcus aureus assessed as inhibition of growth after 18 hrs by broth culture method; type: functional; in short: as §1
[2] = target: T1, D-alanyl-D-alanine carboxypeptidase DacA (Geobacillus stearothermophilus) (UniProt Q05523); experiment: Inhibition of Bacillus stearothermophilus DD-carboxypeptidase using UDP-N-acetylmuramyl-L-alanyl-meso-diaminopimeloyl-D-alanyl-D-alanine as substrate at 10 to 100 ug/ml; in short: as §2
T1 sequence (whole entry): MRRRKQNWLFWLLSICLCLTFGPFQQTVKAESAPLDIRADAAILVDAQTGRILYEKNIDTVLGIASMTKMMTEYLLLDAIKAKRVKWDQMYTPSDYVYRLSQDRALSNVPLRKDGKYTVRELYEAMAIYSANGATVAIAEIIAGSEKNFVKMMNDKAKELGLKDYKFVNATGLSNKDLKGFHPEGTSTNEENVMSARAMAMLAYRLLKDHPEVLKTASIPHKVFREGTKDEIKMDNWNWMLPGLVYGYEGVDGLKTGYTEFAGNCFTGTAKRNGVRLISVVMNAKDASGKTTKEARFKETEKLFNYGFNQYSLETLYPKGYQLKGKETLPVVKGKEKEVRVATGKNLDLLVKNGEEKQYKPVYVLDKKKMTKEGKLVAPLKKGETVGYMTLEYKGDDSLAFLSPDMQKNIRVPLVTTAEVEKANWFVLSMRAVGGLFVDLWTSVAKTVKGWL

[3] = system: Salmonella enterica subsp. enterica serovar Typhimurium; experiment: Inhibition of Salmonella typhimurium DD-carboxypeptidase using UDP-N-acetylmuramyl-L-alanyl-meso-diaminopimeloyl-D-alanyl-D-alanine as substrate at 10 to 100 ug/ml; in short: as §2

With `C[C@@H](NC(=O)[C@H](CCCCNC(=O)OC(C)(C)C)NC(=O)CI)C(=O)OC(C)(C)C` the MIC (Escherichia coli) was greater than 500 µg/mL, the inhibition [1] was “inactive” and the MIC (Staphylococcus aureus) was 15 µg/mL (≈ 27.7 µM). For the same compound, the inhibition [2] was “inactive” and the inhibition [3] was “inactive”.

From ChEMBL document CHEMBL3272093, “Antibacterial halogenoacetyl derivatives of amino acids and simple peptides” (1977)
